In ChEMBL document CHEMBL1134569, “Synthesis and in vitro and in vivo antimalarial activity of new 4-anilinoquinolines” (J Med Chem, 2001):

Assays:
Plasmodium falciparum = assay: Inhibitory activity against chloroquine-resistant Plasmodium falciparum FcB1R; format: functional, organism-based; conditions: Plasmodium falciparum
[1] = Cytotoxicity upon MRC-5 cells (diploid embryonic lung cell line) at 12.5 uM; format: cell-based, MRC5; conditions: human
Procedure, shortened: (§1)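 MRC-5 human diploid embryonic lung cells seeded at 5000/well, washed after 24 h, then given 2-fold drug dilutions in RPMI + 5% FCS (final DMSO below 0.5%). Incubated at 37 °C, 5% CO₂, for 7 days. MTT read-out at 540 nm, scored as percent absorbance reduction versus untreated controls.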

[2] = Cytotoxicity upon MPMs (mouse peritoneal macrophages) at 2 uM
Procedure, shortened: (§2)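 Mouse peritoneal macrophages harvested 48 h after potato-starch stimulation and seeded at 30000 cells/well. After 24 h, washed and exposed to 2-fold drug dilutions in RPMI + 5% FCS (final DMSO below 0.5%) at 37 °C, 5% CO₂, for 7 days. Toxicity scored microscopically as toxic or not versus untreated controls.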

[3] = Cytotoxicity upon MRC-5 cells (diploid embryonic lung cell line) at 3.1 uM; format: cell-based, MRC5; conditions: human; procedure, shortened: as §1
[4] = Cytotoxicity upon MPMs (mouse peritoneal macrophages) at 3.1 uM conc.;NT=No Toxicity; procedure, shortened: as §2
[5] = Cytotoxicity upon MRC-5 cells (diploid embryonic lung cell line) at 1.6 uM conc.; format: cell-based, MRC5; conditions: human; procedure, shortened: as §1
[6] = Cytotoxicity upon MRC-5 cells (diploid embryonic lung cell line) at 6.3 uM; format: cell-based, MRC5; conditions: human; procedure, shortened: as §1
[7] = Cytotoxicity upon MPMs (mouse peritoneal macrophages) at 12.5 uM conc.;NT=No Toxicity; procedure, shortened: as §2
[8] = Cytotoxicity upon MPMs (mouse peritoneal macrophages) at 6.3 uM; procedure, shortened: as §2
[9] = Cytotoxicity upon MPMs (mouse peritoneal macrophages) at 12.5 uM conc.; Toxic; procedure, shortened: as §2
[10] = Cytotoxicity upon MRC-5 cells (diploid embryonic lung cell line) at 25 uM conc.; format: cell-based, MRC5; conditions: human; procedure, shortened: as §1

| Compound | IC50 (Plasmodium falciparum) [nM] | cytotoxicity at 12.5 µM [1] [%] | NT [2] | cytotoxicity at 3.1 µM [3] [%] | NT [4] | cytotoxicity at 1.6 µM [5] [%] | cytotoxicity at 6.3 µM [6] [%] | NT [7] | NT [8] | Cytotoxicity [9] | cytotoxicity at 25 µM [10] [%] |
| --- | --- | --- | --- | --- | --- | --- | --- | --- | --- | --- | --- |
| Nc1cc(CO)cc(Nc2ccnc3cc(Cl)ccc23)c1 | 279 | 0 | Cytotoxicity upon MPMs at 2 uM | 0 | Cytotoxicity upon MPMs at 2 uM | 0 | 0 | Cytotoxicity upon MPMs at 2 uM | Cytotoxicity upon MPMs at 2 uM | – | – |
| CC1CCN(CCC(=O)Nc2cc(CO)cc(Nc3ccnc4cc(Cl)ccc34)c2)CC1 | 136 | 100 | – | 0 | Cytotoxicity upon MPMs at 6.3 uM | – | 0 | – | Cytotoxicity upon MPMs at 6.3 uM | Toxic | – |
| O=C(CN1CCCCC1)Nc1cc(COC(=O)CCCCN2CCCC2)cc(Nc2ccnc3cc(Cl)ccc23)c1 | 23 | – | Cytotoxicity upon MPMs at 2 uM | – | – | 0 | 83 | Cytotoxicity upon MPMs at 2 uM | Cytotoxicity upon MPMs at 2 uM | – | 82 |
| O=C(CN1CCCCC1)Nc1cc(COC(=O)CCCCBr)cc(Nc2ccnc3cc(Cl)ccc23)c1 | 151 | – | Cytotoxicity upon MPMs at 2 uM | – | – | 0 | 0 | Cytotoxicity upon MPMs at 2 uM | Cytotoxicity upon MPMs at 2 uM | – | 0 |
| O=C(CN1CCCCC1)Nc1cc(COC(=O)c2ccccc2)cc(Nc2ccnc3cc(Cl)ccc23)c1 | 75.5 | – | Cytotoxicity upon MPMs at 2 uM | – | – | 20 | 38 | – | Cytotoxicity upon MPMs at 2 uM | Toxic | 66 |
| O=C(CN1CCCCC1)Nc1cc(COC(=O)CN2CCCCC2)cc(Nc2ccnc3cc(Cl)ccc23)c1 | 54 | – | – | – | – | 0 | 0 | – | – | – | 93 |
| CC1CCN(CCCCC(=O)Nc2cc(CO)cc(Nc3ccnc4cc(Cl)ccc34)c2)CC1 | 465 | 0 | – | 0 | Cytotoxicity upon MPMs at 6.3 uM | – | 0 | Cytotoxicity upon MPMs at 6.3 uM | Cytotoxicity upon MPMs at 6.3 uM | – | – |
| O=C(CN1CCCCC1)Nc1cc(COC(=O)CCCCCN2CCCCC2)cc(Nc2ccnc3cc(Cl)ccc23)c1 | 27.4 | – | Cytotoxicity upon MPMs at 2 uM | – | – | 0 | 81 | Cytotoxicity upon MPMs at 2 uM | Cytotoxicity upon MPMs at 2 uM | – | 92 |
| O=C(CCl)Nc1cc(CO)cc(Nc2ccnc3cc(Cl)ccc23)c1 | > 1000 | 92 | – | 0 | Cytotoxicity upon MPMs at 6.3 uM | – | 0 | – | Cytotoxicity upon MPMs at 6.3 uM | Toxic | – |
| O=C(CO)Nc1cc(CO)cc(Nc2ccnc3cc(Cl)ccc23)c1 | > 1000 | 0 | – | 0 | Cytotoxicity upon MPMs at 6.3 uM | – | 0 | Cytotoxicity upon MPMs at 6.3 uM | Cytotoxicity upon MPMs at 6.3 uM | – | – |
| O=C(CN1CCSC1)Nc1cc(CO)cc(Nc2ccnc3cc(Cl)ccc23)c1 | 588 | 0 | – | 0 | Cytotoxicity upon MPMs at 6.3 uM | – | 0 | Cytotoxicity upon MPMs at 6.3 uM | Cytotoxicity upon MPMs at 6.3 uM | – | – |
| O=C(Nc1cc(CO)cc(Nc2ccnc3cc(Cl)ccc23)c1)c1ccccc1 | > 1000 | 0 | – | 0 | Cytotoxicity upon MPMs at 6.3 uM | – | 0 | Cytotoxicity upon MPMs at 6.3 uM | Cytotoxicity upon MPMs at 6.3 uM | – | – |
| CC1CCN(CCCCCCCCCCCC(=O)Nc2cc(CO)cc(Nc3ccnc4cc(Cl)ccc34)c2)CC1 | 86 | 100 | – | 0 | Cytotoxicity upon MPMs at 6.3 uM | – | 0 | – | Cytotoxicity upon MPMs at 6.3 uM | Toxic | – |
| CC1CCN(CCCCCCCC(=O)Nc2cc(CO)cc(Nc3ccnc4cc(Cl)ccc34)c2)CC1 | 308 | 0 | – | 0 | Cytotoxicity upon MPMs at 6.3 uM | – | 0 | Cytotoxicity upon MPMs at 6.3 uM | Cytotoxicity upon MPMs at 6.3 uM | – | – |
| O=C(C[n+]1ccccc1)Nc1cc(CO)cc(Nc2ccnc3cc(Cl)ccc23)c1.[Cl-] | 927 | 0 | – | 0 | Cytotoxicity upon MPMs at 6.3 uM | – | 0 | Cytotoxicity upon MPMs at 6.3 uM | Cytotoxicity upon MPMs at 6.3 uM | – | – |
| O=C(CN1CCCCC1)Nc1cc(COC(=O)CCN2CCCCC2)cc(Nc2ccnc3cc(Cl)ccc23)c1 | 78.3 | – | Cytotoxicity upon MPMs at 2 uM | – | – | 0 | 0 | Cytotoxicity upon MPMs at 2 uM | Cytotoxicity upon MPMs at 2 uM | – | 90 |
| CCN(CC)CC(=O)Nc1cc(CO)cc(Nc2ccnc3cc(Cl)ccc23)c1 | 41.6 | 0 | – | 0 | Cytotoxicity upon MPMs at 6.3 uM | – | 0 | – | Cytotoxicity upon MPMs at 6.3 uM | Toxic | – |
| CC1CCN(CCCCCC(=O)Nc2cc(CO)cc(Nc3ccnc4cc(Cl)ccc34)c2)CC1 | 304 | 0 | – | 0 | Cytotoxicity upon MPMs at 6.3 uM | – | 0 | Cytotoxicity upon MPMs at 6.3 uM | Cytotoxicity upon MPMs at 6.3 uM | – | – |
| CCN(CC)CCCCC(=O)OCc1cc(NC(=O)CN2CCCCC2)cc(Nc2ccnc3cc(Cl)ccc23)c1 | 141 | – | Cytotoxicity upon MPMs at 2 uM | – | – | 0 | 13 | Cytotoxicity upon MPMs at 2 uM | Cytotoxicity upon MPMs at 2 uM | – | 22 |
| O=C(CN1CCCC1)Nc1cc(CO)cc(Nc2ccnc3cc(Cl)ccc23)c1 | 44 | 0 | – | 0 | Cytotoxicity upon MPMs at 6.3 uM | – | 0 | – | Cytotoxicity upon MPMs at 6.3 uM | Toxic | – |
| CN1CCN(CCCCC(=O)OCc2cc(NC(=O)CN3CCCCC3)cc(Nc3ccnc4cc(Cl)ccc34)c2)CC1 | 65.1 | – | Cytotoxicity upon MPMs at 2 uM | – | – | 0 | 0 | Cytotoxicity upon MPMs at 2 uM | Cytotoxicity upon MPMs at 2 uM | – | 97 |
